How the values were obtained:
[1] = system: cannabinoid CB2 receptor; conditions: cited from earlier work
[2] = system: human ether-a-go-go related gene (hERG); conditions: cited from earlier work
[3] = system: cannabinoid CB1 receptor; conditions: cited from earlier work
[4] = system: P450 2D6; conditions: cited from earlier work
[5] = system: P450 2C9; conditions: cited from earlier work
[6] = system: FAAH; conditions: cited from earlier work
[7] = system: vanilloid receptors; conditions: cited from earlier work
[8] = previously observed; cited from earlier work
[9] = system: P450 3A4; conditions: cited from earlier work
[10] = Hemiketal / hydrate; assay type: physicochemical; conditions: for hydrate (gem diol) formation at 24 h: 7% D2O–DMSO-d6, 24 h; for hydrate (gem diol) formation initially: 7% D2O–DMSO-d6, initially; for hemiketal formation: in CD3OD
[11] = system: serine hydrolases in the mouse brain proteome including KIAA1363, MAGL, and ABHD6; experiment: Activity-based protein profile; assay type: biochemical; conditions: both enantiomers; mouse brain proteome 1 mg/mL, FP-rhodamine 100 nM, 10 nM to 100 μM
[12] = target: T1, purified recombinant rat FAAH (rFAAH) (Rattus norvegicus, UniProt P97612); experiment: FAAH enzyme inhibition assay; assay type: biochemical; conditions: for fold loss in activity / fold less potent than 3 against FAAH: relative to 3
T1 sequence (P97612 30-579 limits assumed): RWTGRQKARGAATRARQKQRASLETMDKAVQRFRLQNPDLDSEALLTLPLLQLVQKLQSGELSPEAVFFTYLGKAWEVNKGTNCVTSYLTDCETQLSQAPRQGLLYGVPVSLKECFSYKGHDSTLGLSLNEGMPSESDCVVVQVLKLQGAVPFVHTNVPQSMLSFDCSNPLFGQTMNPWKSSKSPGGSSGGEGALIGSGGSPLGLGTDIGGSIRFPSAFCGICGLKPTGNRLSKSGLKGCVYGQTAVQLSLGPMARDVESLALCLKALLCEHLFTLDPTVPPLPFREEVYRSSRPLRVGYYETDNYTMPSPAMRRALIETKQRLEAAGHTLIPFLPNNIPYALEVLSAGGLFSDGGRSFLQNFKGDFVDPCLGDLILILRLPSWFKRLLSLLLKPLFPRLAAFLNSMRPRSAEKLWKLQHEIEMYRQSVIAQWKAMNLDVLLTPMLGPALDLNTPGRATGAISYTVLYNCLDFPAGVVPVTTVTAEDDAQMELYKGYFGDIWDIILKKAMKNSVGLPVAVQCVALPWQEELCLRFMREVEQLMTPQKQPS

[13] = Racemization after dissolution in a variety of solvents; assay type: physicochemical; conditions: 5% Et3N in EtOAc
[14] = Epimerization in assay buffer without enzyme, monitored by chiral HPLC; assay type: physicochemical; conditions: assay buffer pH 9.1, without enzyme, 30 min
Outline: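 Test compound dissolved in DMSO and added to assay buffer (pH 9.1) with no enzyme. Enantiopurity was followed by chiral HPLC over a 30 min exposure. Loss of enantiomeric excess is reported as percent change.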

O=C(CCCCCCc1ccccc1)c1ncc(-c2ccccn2)o1 [compound 2]
binding to CB2 [1]: does not bind
inhibition of hERG [2]: does not inhibit
binding to CB1 [3]: does not bind
inhibition of P450 2D6 [4]: does not inhibit
inhibition of P450 2C9 [5]: does not inhibit
antinociception in FAAH knockout mice ([6]; FAAH knockout mice): No antinociception
in vivo activity [6]: antinociceptive and anti-inflammatory activity
levels of anandamide in vivo [6]: increases
binding to vanilloid receptors [7]: does not bind
hydrated (gem diol) state in solution [8]: do not adopt a hydrated (gem diol) state
inhibition of P450 3A4 [9]: does not inhibit

O=C(c1ncc(-c2ccccn2)o1)[C@H]1CCc2cc(Oc3ccccc3)ccc2C1 [compound 3, reference compound]
hydrate (gem diol) or hemiketal formation ([10]; CD3OD and 7% D2O–DMSO-d6): no detectable

O=C(c1ncc(-c2ccccn2)o1)C1CCc2cc(Oc3ccccc3)ccc2O1 (stereo not drawn) [compound 14]
selectivity for FAAH over all other serine hydrolases [11]: > 200 fold
hydrate (gem diol) formation at 24 h [10]: 25%
hydrate (gem diol) formation initially [10]: no gem diol detected
hemiketal formation [10]: 34%
fold loss in activity / fold less potent than 3 against FAAH [12]: 8 fold
fold reduction in activity upon introduction of the C5-pyridine substituent (14 vs 16) ([12]; relative to 16): 2 fold
racemization within the first hour [13]: significant racemization
time to complete epimerization ([13]; continued exposure): ≤ 48 h
total change in ee (loss of enantiopurity) [14]: −4.4%

COC(=O)c1cccc(-c2cnc(C(=O)C3CCc4cc(Oc5ccccc5)ccc4O3)o2)n1 (stereo not drawn) [compound 15]
hydrate (gem diol) formation at 24 h [10]: 27%
hydrate (gem diol) formation initially [10]: no gem diol detected
hemiketal formation [10]: 45%

O=C(c1ncco1)C1CCc2cc(Oc3ccccc3)ccc2O1 (stereo not drawn) [compound 16]
hydrate (gem diol) formation at 24 h [10]: 13%
hydrate (gem diol) formation initially [10]: no gem diol detected
hemiketal formation [10]: 38%
total change in ee (loss of enantiopurity) [14]: −6.8%

O=C(c1ncc(-c2ccccn2)o1)C1COc2cc(OCc3ccccc3)ccc2C1 (stereo not drawn) [compound 46]
potency relative to the unsubstituted parent oxazoles ([12]; installation of the pyridine substituent at C5): roughly equipotent
fold less active than either 2 or 3 ([12]; relative to 2 or 3): 4 fold
fold loss in activity / fold less potent than 3 against FAAH [12]: 2- to 4 fold
total change in ee (loss of enantiopurity) [14]: −4.8%

O=C(c1ncc(-c2ccccn2)o1)C1COc2cc(Oc3ccccc3)ccc2C1 (stereo not drawn) [compound 47]
selectivity for FAAH over all other serine hydrolases [11]: > 200 fold
fold loss in activity / fold less potent than 3 against FAAH [12]: 2- to 4 fold
total change in ee (loss of enantiopurity) [14]: −1.7%

O=C(c1ncc(I)o1)C1COc2cc(Oc3ccccc3)ccc2C1 (stereo not drawn) [compound 54]
fold difference in potency between the two enantiomers ([12]; FAAH inhibition): 1.6 fold

— paper PMC4029506 (Bioorganic & medicinal chemistry, 2014)
